In ChEMBL document CHEMBL4382201 (J Med Chem, 2018):
In brackets after ≈: the same amount, converted by molar mass. Activity calls are given as the source filed them. No cut-off for these calls is given here.

What was measured:
MDA-MB-468 [1] = assay: Growth inhibition of human MDA-MB-468 cells after 48 hrs by […]; assay type: functional, cell-based; settings: MDA-MB-468, 48 h
dsDNA [2] = assay: Induction of DNA-interstanded-cross-link formation in [32P]-labeled 49-mer duplex DNA (unknown origin) at 1 mM in absence of H2O2 after 16 hrs by PAGE relative to control; assay type: functional
How it was run: (§1)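 A 32P-labelled 49-mer, annealed with 1.5 equiv complement (65 °C for 3 min in 10 mM potassium phosphate pH 7, 100 mM NaCl, then slow cooling), was used at 1.0 µM before final dilution. Duplex was mixed with compound (final 1 mM), NaCl and potassium phosphate pH 8, with or without H2O2. Incubation 16 h at room temperature, formamide quench, then 20% denaturing PAGE.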

[3] = Drug level in DMSO-d6/PBS buffer treated with (3-(((2-Amino-3-methoxy-3-oxopropyl)thio)methyl)-4-(bis(2-chloroethyl)amino)phenyl)boronic Acid assessed as compound formation after 10 days in presence of GSH by IT-TOF mass analysis; assay type: physicochemical; settings: 240 h
[4] = Drug level in DMSO-d6/PBS buffer treated with N,N-bis(2-chloroethyl)-4-(4,4,5,5-tetramethyl-1,3,2-dioxaborolan-2-yl)aniline assessed as compound formation after 10 days in presence of GSH by IT-TOF mass analysis; assay type: physicochemical; settings: 240 h
DNA = assay: Induction of DNA cross-linking activity in human CLL-derived lymphocytes assessed as increase in gammaH2AX formation at 5 to 20 uM after 24 hrs by flow cytometry; assay type: functional, cell-based
How it was run: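 Primary CLL lymphocytes from 5 patients were treated at 5-20 µM for 24 h. γH2AX was quantified by flow cytometry.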

MDA-MB-468 [5] = assay: Growth inhibition of human MDA-MB-468 cells after 48 hrs by SRB assay; assay type: functional; settings: MDA-MB-468, 48 h
How it was run: (§2)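 NCI-60 five-dose screen at 100 µM, 10 µM, 1 µM, 100 nM and 10 nM. Incubation 48 h at 37 °C, 5% CO2, 100% humidity. Growth was expressed relative to the no-drug control and to the time-zero cell number, and GI50 was derived from these values.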

[6] = Drug metabolism in DMSO-d6/PBS buffer assessed as 2-((2-chloroethyl)(4-(4,4,5,5-tetramethyl-1,3,2-dioxaborolan-2-yl)phenyl)amino)ethanol formation after 10 days in presence of GSH by IT-TOF mass analysis
[7] = Solubility of the compound in PBS buffer at 10 mM at pH 7.4 by UV-based analysis; assay type: physicochemical
How it was run: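 Compound (10 mM DMSO stock) was diluted into pH 7.4 buffer (ethanolamine/KH2PO4/potassium acetate/KCl) to a final 5% DMSO. After sonication and 18 h agitation the mixture was filtered and scanned by UV at 230-800 nm. Solubility was calculated from calibration plots made in 20% acetonitrile buffer, in quadruplicate, with solubility standards on each plate.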

SR = assay: Growth inhibition of human SR cells after 48 hrs by SRB assay; assay type: functional; how it was run: as §2
[8] = Drug metabolism in DMSO-d6/PBS buffer assessed as 4-(bis(2-chloroethyl)amino)phenylboronic acid formation after 10 days in presence of GSH by IT-TOF mass analysis
[9] = Drug metabolism in PBS buffer assessed as 4-(bis(2-chloroethyl)amino)phenylboronic acid formation at pH 6 to 7 after 48 hrs
dsDNA [10] = assay: Induction of DNA-interstanded-cross-link formation in [32P]-labeled 49-mer duplex DNA (unknown origin) at 1 mM in presence of H2O2 after 16 hrs by PAGE relative to control; assay type: functional; how it was run: as §1
[11] = tested on: Panel NCI-60 (60 carcinoma cell lines); assay: Growth inhibition of human NCI60 cells at 10 uM after 48 hrs by SRB assay relative to control; assay type: functional, cell-based
How it was run: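 NCI-60 one-dose screen: cells exposed to 10 µM for 48 h at 37 °C, 5% CO2, 100% humidity. Percent growth is given relative to the no-drug control and the time-zero cell count.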

CCRF-CEM = assay: Growth inhibition of human CCRF-CEM cells after 48 hrs by SRB assay; assay type: functional; how it was run: as §2
SK-OV-3 = assay: Growth inhibition of human SKOV3 cells after 48 hrs by SRB assay; assay type: functional; settings: SK-OV-3, 48 h; how it was run: as §2
IGROV-1 = assay: Growth inhibition of human IGROV1 cells after 48 hrs by SRB assay; assay type: functional; settings: IGROV-1, 48 h; how it was run: as §2
RPMI-8226 = assay: Growth inhibition of human RPMI8226 cells after 48 hrs by SRB assay; assay type: functional; settings: RPMI-8226, 48 h; how it was run: as §2
HT-29 = assay: Growth inhibition of human HT-29 cells after 48 hrs by SRB assay; assay type: functional; settings: HT-29, 48 h; how it was run: as §2
MOLT-4 = assay: Growth inhibition of human MOLT4 cells after 48 hrs by SRB assay; assay type: functional; settings: MOLT-4, 48 h; how it was run: as §2
SNB-75 = assay: Growth inhibition of human SNB75 cells after 48 hrs by SRB assay; assay type: functional; settings: SNB-75, 48 h; how it was run: as §2
K562 = assay: Growth inhibition of human K562 cells after 48 hrs by SRB assay; assay type: functional; settings: K562, 48 h; how it was run: as §2
MCF7 = assay: Growth inhibition of human MCF7 cells after 48 hrs by SRB assay; assay type: functional; settings: MCF7, 48 h; how it was run: as §2
HOP-92 = assay: Growth inhibition of human HOP92 cells after 48 hrs by SRB assay; assay type: functional; settings: HOP-92, 48 h; how it was run: as §2
Malme-3M = assay: Growth inhibition of human MALME-3M cells after 48 hrs by SRB assay; assay type: functional; how it was run: as §2

Compound: O=C(O)CCCc1ccc(N(CCCl)CCCl)cc1 [CHLORAMBUCIL]
- IC50 (MDA-MB-468 [1]): 34.4 µM
- Activity (dsDNA [2]): 5.7%

Compound: COC(=O)C1CSCc2cc(B(O)O)ccc2N(CCO)CCN1 (centres undefined)
- Drug uptake [3]: Active

Compound: CC1(C)OB(c2ccc(N(CCO)CCCl)cc2)OC1(C)C
- Drug uptake [4]: Active

Compound: CC1(C)OB(c2ccc(CO)cc2)OC1(C)C
- Activity (DNA): inactive

Compound: CC1(C)OB(c2ccc(N(CCCl)CCCl)cc2)OC1(C)C
- IC50 (MDA-MB-468 [1]): 24.6 µM
- GI50 (MDA-MB-468 [5]): 1.6 µM
- Drug metabolism [6]: Metabolite detected
- solubility [7]: 167 µM (≈ 57.5 µg/mL)
- GI50 (SR): 0.63 µM
- Drug metabolism [8]: Metabolite detected
- Drug metabolism [9]: Metabolite detected
- Activity (dsDNA [2]): 1.5 to 15%
- Activity (dsDNA [10]): < 65%

Compound: CCCCOC(=O)C(NC(=O)OC(C)(C)C)c1cn(Cc2cc(B3OC(C)(C)C(C)(C)O3)ccc2N(CCCl)CCCl)c2ccccc12 (centres undefined)
- growth inhibition (GI) [11]: inactive
- Activity (dsDNA [2]): < 5%

Compound: Cc1cc(N(CCCl)CCCl)ccc1B1OC(C)(C)C(C)(C)O1
- GI50 (CCRF-CEM): 2.9 µM
- GI50 (SK-OV-3): 4.62 µM
- IC50 (MDA-MB-468 [1]): 48.3 µM
- GI50 (IGROV-1): 16.1 µM
- GI50 (RPMI-8226): 12 µM
- GI50 (HT-29): 14.7 µM
- GI50 (MDA-MB-468 [5]): 7.88 µM
- solubility [7]: 24 µM (≈ 8.59 µg/mL)
- GI50 (MOLT-4): 2.6 µM
- GI50 (SR): 0.49 µM
- GI50 (SNB-75): 10.1 µM
- GI50 (K562): 5.48 µM
- GI50 (MCF7): 3.86 µM
- GI50 (HOP-92): 13.3 µM
- GI50 (Malme-3M): 13.6 µM
- Activity (dsDNA [2]): 1.5 to 15%
- Activity (dsDNA [10]): < 65%

Compound: N[C@H](CSCc1cc(B(O)O)ccc1N(CCO)CCCl)C(=O)O
- Drug uptake [3]: Active
